Measurements reported in PubChem BioAssay AID463111 (Johns Hopkins Ion Channel Center, 2010).
Among all 310,000 compounds or so, about 2,800 (0.9%) were called active.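 Rule for the calls: active = B-score of the integrated calcium signal more than 4 SD below the library mean, with starting fluorescence not abnormally high; inactive = the rest.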 For the sample, actives were picked, then their nearest neighbours and some compounds at random.

Assay: RGS4 potentiators or activators, primary screen, cell-based, HEK293 M3R inducible RGS4, calcium flux (AID 463111);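 for B-score: negative B-score means reduced calcium response which marks RGS4 activation or potentiation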
Conditions: HEK293 M3R/inducible RGS4, carbachol calcium flux Fluo4, at 10 µM; hits give low values
Procedure, shortened: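 System – HEK293 FlpIn-TREx cells, stable M3R, doxycycline-inducible RGS4 · Reagent – ECmax carbachol challenge · Times – compound preincubation 20 min at room temperature before agonist · Technique – Fluo4 fluorescence kinetic imaging of calcium · Measure – B score of integrated Fluo4 ratio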
For CC(=O)Nc1cccc(Nc2nc(-c3cccs3)nc3ccccc23)c1, the B-score was “inactive”.
For COc1ccc2c(c1)C(NS(=O)(=O)OCC(Cl)(Cl)Cl)CCC2 (configuration not stated), the B-score was “inactive”.
With CC(C)(C)c1ccc(C(=O)N2CCN(CCNC(=O)C(=O)Nc3ccc(F)cc3)CC2)cc1 the B-score was “inactive”.
With O=C(Cn1ncc(N2CCCC2)c(Br)c1=O)c1ccc(Cl)cc1 the B-score was “inactive”.
For CCc1ccc(N2CC(O)=C(c3nc4ccccc4c(=O)[nH]3)C2=N)cc1, the B-score was “inactive”.
For CCC1=Nc2cc(C(=O)NCCN3CCCC3)ccc2Sc2ccc(C)cc21, the B-score was “inactive”.
For Cc1cccc(C(=O)Nc2ccc(C(=O)/C=C/c3cccs3)cc2)c1, the B-score was -10.5 (active).
With COc1ccc(CCNC(=O)CC2SC(=Nc3cc(C)cc(C)c3)NC2=O)cc1OC (configuration not stated) the B-score was “inactive”.
For CC(C)[C@H](NC(=O)c1ccc(F)cc1)C(=O)OCC(=O)NC(=O)c1cccn1C, the B-score was “inactive”.
For CCCN(CCC)c1nc2c(C)cccn2c(=O)c1/C=C1/SC(=S)N(Cc2ccco2)C1=O, the B-score was “inactive”.
With CCSc1nc(=S)n(CC)c(C)c1C(C)=O the B-score was “inactive”.
For O=C1NCC(=O)N(Cc2ccccc2)/C1=C/c1ccccc1, the B-score was “inactive”.
With CCc1cccc(CC)c1NC(=O)COc1ccccc1C(=O)c1cc(C#N)c(=O)n(C2CCCCC2)c1 the B-score was “inactive”.
For COc1ccc(CN(C)C(=O)c2cc(-c3ccc(C)cc3C)nc3ccccc23)c(OC)c1OC, the B-score was -11.6 (active).
In the case of Cc1ccc(NS(=O)(=O)c2c(C)[nH]c(C)c2C(=O)N2CCCCC2)c(C)c1, the B-score is reported as “inactive”.
With COC(=O)c1ccccc1NC(=O)CSc1nnnn1C the B-score was “inactive”.
In the case of CCOC(=O)CCCNC(=O)COC(=O)c1cc(Br)c(Br)s1, the B-score is reported as “inactive”.
With CCCCOc1ccc(C(=O)NN2CCN(C)CC2)cc1 the B-score was “inactive”.
In the case of Cc1ccc(C(C)(C)C)c(OCCCCN2CCCC2)c1, the B-score is reported as “inactive”.
For CN1C2CCC1CC(NC(=O)c1ccc([N+](=O)[O-])cc1)C2 (configuration not stated), the B-score was “inactive”.
For COC(=O)c1cccc(C(=O)N2CCC(CCC(=O)NCc3ccc(F)cc3)CC2)c1, the B-score was “inactive”.
In the case of COc1ccc(-c2cc(C(=O)N(C)Cc3ccc(OC)c(OC)c3OC)c3ccccc3n2)cc1OC, the B-score is reported as -8.8 (active).
For O=C(N/N=C/c1cccc(OCc2ccccc2)c1)c1ccc(Br)o1, the B-score was -7.35 (active).
With CC[n+]1c(C)n(-c2ccccc2)c2ccc(NC(C)=O)cc21 the B-score was “inactive”.
In the case of CCOc1ccc(N(C)Cc2cc(=O)oc3ccc(OC)cc23)cc1, the B-score is reported as “inactive”.
For COc1cccc(-c2cc3nc4c(c(N5CCC6(CC5)OCCO6)n3n2)CCCC4)c1, the B-score was -7.88 (active).
With CCCCCCCC(=O)NC(Nc1ccccc1OC)C(Cl)(Cl)Cl (configuration not stated) the B-score was -8.57 (active).
With CC1(C)CC(=O)C=C(N2CCOCC2)C1 the B-score was “inactive”.
For O=C(c1cccs1)C1C(c2ccc(Br)cc2)NC(=S)NC1(O)C(F)(F)F (configuration not stated), the B-score was -11.1 (active).
For CC(C)c1ccc(OCC(O)Cn2cnc3ccccc32)cc1 (configuration not stated), the B-score was “inactive”.
In the case of COc1ccc(-c2csc3ncnc(N4CCN(S(=O)(=O)c5cccc(F)c5)CC4)c23)cc1, the B-score is reported as -7.35 (active).
In the case of O=c1cc(CO)oc(C(Nc2cccc([N+](=O)[O-])c2)c2ccccn2)c1O (configuration not stated), the B-score is reported as “inactive”.
With CC1(C)Cc2c(sc3nc4n(c(=N)c23)CCCCC4)CO1 the B-score was “inactive”.
In the case of O=C(O)CSc1c2c(nc3cc(C(=O)Nc4cccc(C(F)(F)F)c4)ccc13)CCCC2, the B-score is reported as “inactive”.
In the case of CN(C)C(=O)Cn1c(=O)n(S(=O)(=O)c2ccccc2)c2ccccc21, the B-score is reported as “inactive”.
In the case of COc1ccc(NC(=O)CCS(=O)(=O)c2cc3c(cc2Cl)NC(=O)CO3)cc1OC, the B-score is reported as “inactive”.
With COc1cc(C2OC(c3cc(OC)c(OC)c(OC)c3)C(C)C2C)cc(OC)c1OC (configuration not stated) the B-score was “inactive”.
In the case of COCCn1c(SCC(=O)Nc2nc(C)cs2)nnc1C(C)C, the B-score is reported as “inactive”.
In the case of NC(=O)Nc1ccccc1C(=O)NCCc1ccccc1, the B-score is reported as “inactive”.
In the case of COC(=O)c1ccc(CN2CCC(CO)(Cc3ccc(OC)cc3)CC2)cc1, the B-score is reported as -8.7 (active).
In the case of Cc1ccc(C(=O)NCCN2CCOCC2)cc1C, the B-score is reported as “inactive”.
With CN1CCN(C(=O)N2c3ccccc3CCc3ccccc32)CC1 the B-score was -9.54 (active).
For CNC(=O)c1sc(NCc2ccccc2OC)nc1C, the B-score was “inactive”.
In the case of CN1CCN(c2ccc(S(=O)(=O)Nc3ccccc3)cc2[N+](=O)[O-])CC1, the B-score is reported as -8.35 (active).
For CCCCCOc1ccc(CSC2=NCCN2)cc1[N+](=O)[O-], the B-score was “inactive”.
In the case of Cc1cnc(C(=O)OCc2c(C)cc(C(C)(C)C)cc2C)cn1, the B-score is reported as “inactive”.
With COCCCNS(=O)(=O)c1cccc(S(=O)(=O)c2cccc(S(=O)(=O)NCCCOC)c2)c1 the B-score was “inactive”.
In the case of C=CCn1c(SCc2ccc(Cl)c(Cl)c2)nnc1C(CO)NC(=O)c1ccc(OC)cc1 (configuration not stated), the B-score is reported as “inactive”.
With COc1ccccc1C(=O)N/C(=C/c1ccc2c(c1)OCO2)C(=O)Nc1cccc(C(=O)O)c1 the B-score was “inactive”.
For CC(=O)N1CCN(c2ccccc2NC(=S)NC(=O)c2cc3ccccc3o2)CC1, the B-score was -6.98 (active).
For Cc1ccc(C)c(N2CCN(C(=O)Cn3ncn4cccc4c3=O)CC2)c1, the B-score was “inactive”.
For Cc1ccccc1-c1nc(CS(=O)(=O)CC(=O)N2CCc3ccccc3C2)c(C)o1, the B-score was “inactive”.
With CCOC(=O)N1CCN(C(=O)c2ccc(S(=O)(=O)Nc3cccc(C(F)(F)F)c3)cc2)CC1 the B-score was “inactive”.
For Cc1ccc(CN(C)Cc2cc(=O)oc3cc(C)c(Cl)cc23)cc1, the B-score was “inactive”.
With Cc1cc2oc(=O)cc(CN3CCN(Cc4ccccc4)CC3)c2cc1C the B-score was “inactive”.
In the case of CCCn1nnnc1NC(=O)COc1ccc(Cl)cc1C, the B-score is reported as “inactive”.
In the case of Nc1nnc(SCC(=O)NC2CCCc3ccccc32)s1 (configuration not stated), the B-score is reported as “inactive”.
In the case of O=C(N/N=C/c1ccsc1)c1cc(O)cc(O)c1, the B-score is reported as “inactive”.
In the case of O=C(CN1C(=O)COc2ccccc21)NCCN1CCc2ccccc2C1, the B-score is reported as “inactive”.
With O=C(N/N=C/c1cccc(O)c1)c1cc2c(ccc3ccccc32)o1 the B-score was “inactive”.
For CCOC(=O)c1csc(CCNC(=O)c2oc3c(Cl)cc(C)cc3c2C)n1, the B-score was “inactive”.
With O=C(Cn1c(N2CCN(C/C=C/c3ccccc3)CC2)nc2ccccc21)c1ccccc1 the B-score was -8 (active).
With O=c1[nH]cccc1-c1nc2ccccc2n1Cc1ccc(Cl)cc1 the B-score was “inactive”.
With Cc1cc(C)cc(OCC(=O)O/N=C(\N)Cc2ccc([N+](=O)[O-])cc2)c1 the B-score was -7.82 (active).
In the case of C=CCN(N=Nc1cccc([N+](=O)[O-])c1)c1cccc([N+](=O)[O-])c1, the B-score is reported as “inactive”.
In the case of COc1ccc(CCN(C)C(=O)C2CCCN(Cc3ccc(OC)c(OC)c3)C2)cc1OC (configuration not stated), the B-score is reported as “inactive”.
For COc1ccc(-c2cc(C(=O)Nc3ccccc3O)c3ccccc3n2)cc1, the B-score was “inactive”.
